# Published values gathered from unrelated publications.
# Lines come from different studies, so protocols differ.
Compound,organism,test,system,conditions,quantity,value
CC(=O)NC[C@H]1CN(c2ccc(N3CCOCC3)c(F)c2)C(=O)O1,Streptococcus viridans,microbial growth,,clinical isolate,MIC90,1 µg/mL
C[C@@H]1[C@H](O)[C@@H](C)/C=C/C=C/C=C/C=C/C=C/C=C/C=C/[C@H](O[C@@H]2O[C@H](C)[C@@H](O)[C@H](N)[C@@H]2O)C[C@@H]2O[C@](O)(C[C@@H](O)C[C@@H](O)[C@H](O)CC[C@@H](O)C[C@@H](O)CC(=O)O[C@H]1C)C[C@H](O)[C@H]2C(=O)O,Candida tropicalis,"microbial growth, broth dilution",CGMCC2,48 h,MIC,< 0.25 µM
OC(Cn1cncn1)(Cn1cncn1)c1ccc(F)cc1F,Candida tropicalis,"microbial growth, broth dilution",,,MIC,8 µg/mL
CO[C@H]1/C=C/O[C@@]2(C)Oc3c(C)c(O)c4c(O)c(c(/C=N/N5CCN(C)CC5)c(O)c4c3C2=O)NC(=O)/C(C)=C\C=C\[C@H](C)[C@H](O)[C@@H](C)[C@@H](O)[C@@H](C)[C@H](OC(C)=O)[C@@H]1C,Mycolicibacterium smegmatis,microbial growth,,,MIC90,1.52 µM
C[C@@H]1[C@H](O)[C@@H](C)/C=C/C=C/C=C/C=C/C=C/C=C/C=C/[C@H](O[C@@H]2O[C@H](C)[C@@H](O)[C@H](N)[C@@H]2O)C[C@@H]2O[C@](O)(C[C@@H](O)C[C@@H](O)[C@H](O)CC[C@@H](O)C[C@@H](O)CC(=O)O[C@H]1C)C[C@H](O)[C@H]2C(=O)O,Candida tropicalis,"microbial growth, broth dilution",ATCC13803,48 h,MIC,32 µg/mL
NNC(=O)c1ccncc1,Mycolicibacterium smegmatis,microbial growth,,,MIC90,17.7 µM
CC(=O)ON=C1C=CC(=C(C#N)c2ccccc2)C=C1,Candida tropicalis,"microbial killing, broth dilution",ATCC13803,48 h,MFC,4 µg/mL
C=C[C@]1(C)C[C@@H](OC(=O)CS[C@@H]2C[C@H]3CC[C@@H](C2)N3C)[C@]2(C)[C@H](C)CC[C@]3(CCC(=O)[C@H]32)[C@@H](C)[C@@H]1O,Streptococcus agalactiae,microbial growth,,clinical isolate,MIC90,0.0312 µg/mL
CC(=O)N1CCN(c2ccc(OCC3COC(Cn4ccnc4)(c4ccc(Cl)cc4Cl)O3)cc2)CC1 (stereo not shown),Candida tropicalis,"microbial growth, broth dilution",CGMCC2,48 h,MIC,1 µM
N#CC(=C1C=CC(=NOC(=O)OCc2ccccc2)C=C1)c1ccccc1,Candida tropicalis,"microbial growth, broth dilution",ATCC13803,48 h,MIC,128 µg/mL
